Experimental data from different studies.
Each line is one published result; the experiments were not run side by side.
Target: Interferon-induced, double-stranded RNA-activated protein kinase (EIF2AK2, Homo sapiens, UniProt P19525)

O=c1nc(-c2ccccn2)sc2ccccc12 — remaining binding (binding; competition with immobilised ligand; 1 µM): 100%
O=C(c1ccc(Nc2ncc(Cl)c(-c3ccc(Cl)s3)n2)cc1)N1CCC(N2CCCC2)CC1 — remaining binding (binding; competition with immobilised ligand; 1 µM): 14%
CCOC(=O)c1cc2cc(-c3cc(C(=O)NCc4ccc(C(=O)O)cc4)nn3C)ccc2[nH]1 — remaining binding (cell-free assay; competition with immobilised ligand; 0.1 µM): 100%
COc1ncc2cc3ccccc3nc2c1C#N — remaining binding (cell-free assay; competition with immobilised ligand; 5 µM): 100%
COc1ccnn2ncc(-c3ccnc(N(C)C)n3)c12 — remaining binding (binding; 1 µM): 100%
CS(=O)(=O)N1CCCC(NC(=O)[C@H](CCC2CCCCC2)NC(=O)c2ccc(CNC(=O)c3cnc4ccccn34)cc2)C1 (some centres unmarked) — remaining binding (cell-free assay; competition with immobilised ligand; 0.1 µM): 47%
O=C(c1ccc(Nc2nccc(-c3cc4ccccc4s3)n2)cc1)N1CCC(N2CCCC2)CC1 — remaining binding (binding; competition with immobilised ligand; 1 µM): 21%
CN(C)c1ncnc(-c2ccc3nc(Nc4cc(CN5CCN(C(=O)CC(F)(F)F)CC5)ccn4)[nH]c3c2)c1Cl — remaining binding (cell-free assay; competition with immobilised ligand; 1 µM): 100%
CCN1CCN(Cc2ccc(C(=O)Nc3ccc(C)c(Oc4ccc5c(c4)CC(=O)N5)c3)cc2C(F)(F)F)CC1 — remaining binding (binding; competition with immobilised ligand; 1 µM): 96%
O=C(c1ccc(Nc2ncc(Cl)c(-c3cc4ccccc4s3)n2)cc1)N1CCC(N2CCCC2)CC1 — remaining binding (binding; competition with immobilised ligand; 1 µM): 22%
CN(CCCC(F)(F)F)c1nccc(-c2cnn3ncccc23)n1 — remaining binding (binding; 1 µM): 100%
O=C(O)c1cc(-c2ccc(C3CCNCC3)cc2)c2ccc(-c3ccc(C(F)(F)F)cc3)cc2c1 — remaining binding (cell-free assay; competition with immobilised ligand; 1 µM): 100%
C[C@@H]1CCN(c2nccc(-c3cnn4ncccc34)n2)C1 — remaining binding (binding; 1 µM): 83%
O=C(Nc1c[nH]nc1C(=O)NC1CCNCC1)c1cc(F)cc(F)c1 — remaining binding (binding; competition with immobilised ligand; 1 µM): 100%
F[C@@H]1CCN(c2nccc(-c3cnn4ncccc34)n2)C1 — remaining binding (binding; 1 µM): 100%
O=C(NCc1ncc(C(F)(F)F)cc1Cl)c1ccc2c(c1)C1(CCS(=O)(=O)CC1)[C@@H](C1CC1)N2S(=O)(=O)c1ccc(F)cc1 — remaining binding (cell-free assay; competition with immobilised ligand; 1 µM): 97%
CN(C)c1ncc(F)c(-c2cnn3ncccc23)n1 — remaining binding (binding; 1 µM): 100%
COc1cnc(Nc2cccc(S(N)(=O)=O)c2)nc1N1CCN(c2ccccc2)CC1 — remaining binding (binding; competition with immobilised ligand; 1 µM): 97%
N[C@@H]1CCN(c2nccc(-c3cnn4ncccc34)n2)C1 — remaining binding (binding; 1 µM): 100%
Nc1ncc2c(n1)-c1c([nH]c3ccc(C#CC4CC4)cc13)CCCC2 — remaining binding (binding; competition with immobilised ligand; 1 µM): 100%
